From ChEMBL document CHEMBL1157965, “Mono-, Bi-, and triphenanthrenes from the tubers of Cremastra appendiculata” (J Nat Prod, 2006)

What was measured:
Format in all cases: functional, cell-based
WISH = experiment: Cytotoxicity against human WISH cells after 96 hrs by MTT assay
In short: (§1)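 Cells kept in RPMI 1640 with 10% FBS, 100 units/mL penicillin and 100 µg/mL streptomycin at 37 °C, humidified 5% CO2. Seeded at 1200 cells/well; compounds added after 24 h at five concentrations from DMSO stocks (0.1% DMSO final), three wells per concentration.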

Bel-7402 = experiment: Cytotoxicity against human Bel7402 cells after 96 hrs by MTT assay; details: Bel-7402, 96 h; in short: as §1
A2780 = experiment: Cytotoxicity against human A2780 cells after 96 hrs by MTT assay; details: A2780, 96 h; in short: as §1
BGC-823 = experiment: Cytotoxicity against human BGC823 cells after 96 hrs by MTT assay; details: BGC-823, 96 h; in short: as §1
A549 = experiment: Cytotoxicity against human A549 cells after 96 hrs by MTT assay; details: A549, 96 h; in short: as §1
MCF7 = experiment: Cytotoxicity against human MCF7 cells after 96 hrs by MTT assay; details: MCF7, 96 h; in short: as §1
HCT-8 = experiment: Cytotoxicity against human HCT8 cells after 96 hrs by MTT assay; details: HCT-8, 96 h; in short: as §1

SMILES | IC50 (WISH) [µM] | IC50 (Bel-7402) [µM] | IC50 (A2780) [µM] | IC50 (BGC-823) [µM] | IC50 (A549) [µM] | IC50 (MCF7) [µM] | IC50 (HCT-8) [µM]
COc1ccc2c(ccc3c(-c4c(O)ccc5c4ccc4c(-c6c(O)cc(OC)c7c6ccc6cc(O)ccc67)c(O)cc(OC)c45)c(O)cc(OC)c32)c1 | > 15 | 8.2 | 8.1 | 8.4 | 11.6 | 8.3 | 8
COc1ccc2c(ccc3cc(O)cc(OC)c32)c1 | > 5 | > 5 | > 5 | > 5 | > 5 | > 5 | > 5
COc1ccc2c(ccc3c(-c4c(O)cc(OC)c5c4ccc4cc(O)ccc45)c(O)cc(OC)c32)c1 | > 10.2 | > 10.2 | > 10.2 | > 10.2 | > 10.2 | > 10.2 | > 10.2
COC1=CC(=O)C(O)(CC(C)=O)c2ccc3cc(OC)ccc3c21 (stereo not drawn) | > 15.3 | > 15.3 | > 15.3 | > 15.3 | > 15.3 | > 15.3 | > 15.3
COc1ccc2c(ccc3c(-c4c(O)cc(OC)c5c4ccc4cc(OC)ccc45)c(O)cc(OC)c32)c1 | 5 | 11.1 | 11 | 9.5 | 11.6 | 11.9 | 10.7
COC1=CC(=O)C(O)(CC(C)=O)c2ccc3cc(O)ccc3c21 (stereo not drawn) | > 16 | > 16 | > 16 | > 16 | > 16 | > 16 | > 16
COc1cc(O)c(-c2c(O)cc(OC)c3c2ccc2cc(O)ccc23)c2ccc3cc(O)ccc3c12 [CIRRHOPETALANTHIN] | > 22.7 | 8.4 | 13.2 | 10.5 | 17.8 | 12.5 | 11.2
COc1cc(O)cc2ccc3cc(O)ccc3c12 [FLAVANTHRININ] | > 20.8 | > 20.8 | > 20.8 | > 20.8 | > 20.8 | > 20.8 | > 20.8
CC[C@@]1(O)C(=O)OCc2c1cc1n(c2=O)Cc2cc3c(CN(C)C)c(O)ccc3nc2-1 [TOPOTECAN] | 1.3 | 1.2 | 1.1 | 4.4 | 3.3 | 1.9 | 1.5
